Screens: PubChem, The Scripps Research Institute Molecular Screening Center
Most compounds without a hit are left out; they make up all but 4.3% or so of the library.
STAT1 inh: reduces IFN-gamma driven STAT1 reporter signal. AID 920. 200,000 compounds, 0.35% hits. inhibition, % at 5.5 µM. NIH 3T3 STAT1-luciferase reporter, luminescence;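 active = inhibition above a set limit, the mean inhibition across all tested compounds plus 3 SD, cut at about 34% in these data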
STAT1 act: activators of IFN-gamma induced STAT1 signaling | 200,000 compounds, 2.6% hits | activation (% of control), % at 5.5 µM | AID 932 | NIH 3T3 STAT1-luciferase reporter, luminescence; 100% = IFN-gamma alone, no compound;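 active = activation above the screen-wide mean activation plus 3 SD, cut at about 130% in these data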
STAT3 inh: STAT3 signaling inhibition; U3A cells, IL-6 STAT3-luciferase reporter, luminescence; host cell line lacks STAT1; 190,000 compounds, 0.89% hits; inhibition, % at 5.5 µM;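 active = inhibition above the mean inhibition across all screened compounds plus 3 SD, cut at about 44% in these data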
STAT3 activator: STAT3 signaling activation | U3A cells, IL-6 STAT3-luciferase reporter, luminescence; 100% = signal with IL-6 EC80 alone | 190,000 compounds, 0.91% hits | activation (% of control), % at 5.6 µM;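 active = activation above the screen-wide mean of compound activation plus 3 SD, cut at about 130% in these data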
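Test system: Human STAT1-deficient U3A cells with stable STAT3-luciferase reporter | Also added: Interleukin-6, 33 ng/mL | Timing: Compound pre-incubation 1 h before IL-6, then 6 h stimulation at 37 °C | Technique: Luciferase reporter luminescence | Read-out: Percent of IL-6-only median luminescence | Benchmarks: IL-6-only wells as 100% reference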
Large screens that a line does not name were inactive.

COc1ccc(N(CC(=O)Nc2cc(C)ccc2C)S(=O)(=O)c2ccccc2[N+](=O)[O-])c(OC)c1	none
O=C(c1cc(-c2ccc(F)cc2)on1)N1CCCc2ccccc21	none
Cc1cc(NC(=O)Cc2ccccc2)ccc1NC(=O)c1cccs1	none
Cc1[nH]c2ccc(C(=O)O)cc2c1C	none
O=C(Cc1ccccc1)Nc1cccc(C(=O)O)c1O	none
CN(C)S(=O)(=O)c1ccc(Cl)c(NC(=O)COc2ccccc2[N+](=O)[O-])c1	none
Cn1c(SCc2ccc(F)cc2)nnc1-c1cccs1	STAT1 act 140
O=C(NN=C1CCC(=NNC(=O)c2ccccn2)CC1)c1ccccn1	STAT1 act 138
O=C(CCS(=O)(=O)c1ccccc1)Nc1ccc2c(c1)OCO2	STAT1 act 136
C/C(=N\NC(=O)c1ccccc1F)c1ccc2c(c1)Nc1ccccc1S2	STAT1 act 131.6
COC(=O)c1ccc(/C=N/NC(=O)c2ccccc2Cl)cc1	none
O=C(OCc1cccc([N+](=O)[O-])c1)c1ccc2ccccc2n1	none
COc1cc2[nH]c(-c3ccc(C)cc3)cc(=O)c2cc1OC	none
Cc1ccc2sc(NC(=O)CSc3nc(C)cc(C)c3C#N)nc2c1	none
O=c1cccc2n1Cc1cc3ccccc3nc1-2	STAT1 act 135
CCOc1ccc(CN(CCO)CCO)cc1C(=O)OC	none
COc1ccccc1NC(=O)CN1CC(=O)Nc2ccccc21	STAT3 activator 134.1
CCCc1cc(=O)[nH]c(SCC(=O)c2[nH]c(C)c(C(=O)OCC)c2C)n1	none
O=C(c1ccco1)N1CCN(Cc2cccc([N+](=O)[O-])c2)CC1	none
O=C(Nc1nc2ccc(Cl)cc2s1)c1ccc(Br)o1	STAT1 act 148.1
COc1ccc(NC(=O)/C=C/c2ccccc2)c([N+](=O)[O-])c1	STAT1 act 147
O=C(NC(=S)Nc1cccc(NC(=O)c2ccc(Cl)cc2Cl)c1)c1cccs1	none
Nc1nc(-c2ccc3c(c2)CCCC3)cs1	STAT1 act 136
CC(C)c1ccc(/C=C/c2ccc(=O)n(C)n2)cc1	STAT1 act 131
Cc1cc(C)nc(SCc2nnc(SCC(N)=O)o2)n1	none
O=C(Nc1ccc2nsnc2c1)NC1CCCCC1	STAT1 act 131.4
Nc1nnc(-c2cc3c(ccc4ccccc43)oc2=O)s1	none
Cc1ccc2cc(C=O)c(N(C)C)nc2c1	STAT3 activator 134
O=C(Oc1ccc(Cl)c2ccccc12)N1CCCCC1	none
Cn1c(SC2CCCCC2=O)nnc1-c1ccccc1F (centres undefined)	none
COC(=O)c1ccc2nc(-c3ccc(S(C)(=O)=O)cc3)cn2c1	STAT1 act 139
O=C(CSc1nc(-c2ccc(F)cc2)cs1)N1CCOCC1	STAT1 act 129
COc1ccccc1C1=NC(c2ccc(C)cc2)N=C1C (centres undefined)	STAT1 act 135
CC(=O)c1c(C)nc(-c2ccccc2)nc1N	none
COc1ccc(OCC(=O)Nc2c3c(nn2C(C)(C)C)CSC3)cc1	none
CCN(CC)CCCN(Cc1cc2cc3c(cc2[nH]c1=O)OCO3)C(=S)Nc1ccc(OC)cc1	none
COC(=O)CCC(=O)Nc1ccc(N=Nc2ccccc2)cc1	STAT1 act 133
Cc1cccc(N=c2oc3cc(O)ccc3cc2C(N)=O)c1	STAT1 act 130.1
COc1ccc(Nc2nc3ccc(OC)cc3s2)cc1	STAT1 act 129.5
O=C(CCCc1cccs1)Nc1ccc2c(c1)OCO2	STAT1 act 134
CC(C)(C)C(=O)N1CCc2cc(-c3csc(N)n3)ccc21	STAT1 inh 37, STAT3 inh 85
O=c1cc(-c2ccccc2)nc2nc(-c3ccccc3)[nH]n12	STAT1 act 155.5, STAT3 activator 158.5
Cc1ccc(N2CCN(c3cc(C)nc4nc(C)nn34)CC2)c(C)c1	none
C#CCOCCOCCOCCNc1nc(N2CCN(C(=O)[C@H](CCC(=O)O)n3cc(C(N)[C@H](C)CC)nn3)CC2)nc(N2CCN(C(=O)[C@H](CCC(=O)O)n3cc(C(N)[C@H](C)CC)nn3)CC2)n1 (some centres undefined)	none (no result: STAT3 inh, STAT3 activator)
Cc1cccnc1Nc1nc(-c2ccc(O)cc2O)cs1	none
Cc1cccn2cc(-c3c[nH]c4ccccc34)nc12	STAT1 act 134, STAT3 activator 140
CC(C)(C)n1ncc2c(=O)n(CC(=O)c3ccccc3)cnc21	STAT1 act 150.4
Cn1cc(CNCc2cn[nH]c2-c2ccc(F)cc2)c(-c2ccc3c(c2)OCCO3)n1	none
CCNc1nc(SCCOc2ccc(Cl)cc2Cl)nc(N(C)C)n1	none
Cc1ccc(C2=N/C(=C\N3CCCCC3)C(=O)O2)cc1	STAT1 act 142
CC(C)Oc1ccc(Nc2ncnc3ccccc23)cc1	STAT1 act 144
COc1ccc(/C(N)=N/OC(=O)Cc2cccs2)cc1	STAT1 act 139
COC(=O)Cn1c(C)nc2ccccc21	none
C=CCNC(=O)c1ccc(-c2nc(-c3ccccc3)cs2)cc1	STAT1 act 146
Cc1cccc(-c2nsc(SCC(=O)N3CCCC3)n2)c1	STAT1 act 134
CC(C)CN(C(=O)COC(=O)CCc1c[nH]c2ccccc12)C1CCS(=O)(=O)C1 (centres undefined)	none
COc1ccc(C(=O)/C=C2\Sc3ccccc3N2C)cc1	STAT1 act 131.7
COc1cccc(CN(C)CC(=O)Nc2ccccc2C(C)C)c1	none
CC(C)c1ccc(NC(=O)NN2CCOCC2)cc1	STAT1 act 146
Cc1occc1C(=O)NN=C1C2CC3CC(C2)CC1C3	STAT1 act 150
CCn1c(C)nc2cc(C(=O)NNS(=O)(=O)c3ccccc3F)ccc21	none
CCOC(=O)c1cccc(Nc2ncnc3ccccc23)c1	none
CC(C)c1ccc(/C=C/C(=O)Nc2nncs2)cc1	STAT1 act 145
Cn1c(-c2ccc3ccccc3n2)nc2cnccc21	STAT1 act 133
CCC1(c2ccc(Cl)cc2)NC(=O)N(Cc2ccc(C(=O)OC)cc2)C1=O (centres undefined)	none
CCn1c(/C=C/c2ccccc2)nc2ccccc2c1=O	none
N#C/C(=C\c1ccc(N2CCCCC2)o1)C(=O)Nc1cccc(Br)c1	STAT1 act 159.6
NC(=S)Nc1ccc2cn[nH]c2c1	none
COc1ccc(NC(=O)NC2CCCCC2C)cc1 (centres undefined)	none
COC(=O)c1ccc(NC(=S)NCCC2=CCCCC2)cc1	none
O=C(NN1C(=O)c2ccccc2C1=O)C1C2CCCCC21 (centres undefined)	none
COCCNC(=O)CSc1nc2ccc(N3CCOCC3)cc2c(=O)n1Cc1ccc(OC)cc1	none
CC(C)c1ccc(/C=C/C2=NNC(=O)CC2)cc1	STAT1 act 136
